Source: article PMC3475189 (Environmental science & technology, 2012)

Assays:
[1] = Tissue levels of PCB 95 and OH-PCB metabolites by GC-ECD; format: in vivo, female C57Bl/6 mice; settings: for levels in adipose and brain samples: detection limits 11 to 16 ng/g tissue; for concentration at 24 h: female, C57Bl/6, mouse, brain
[2] = cited from earlier work
[3] = Enantiomeric fractions in tissues by enantioselective GC; format: in vivo, female C57Bl/6 mice
Method in brief: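 Extracts of blood, brain, liver and adipose came from mice given 0.1, 1.0 or 6.0 mg/kg/day orally in peanut butter for 39 days and sacrificed 24 h after the last dose. Enantioselective GC-ECD used Chirasil Dex, BGB-172 or ChiralDex B-DM columns: 35 to 140 °C held 420 min, then 200 °C; injector and detector 250 °C; helium 3 mL/min. EF = A1/(A1+A2), E1 being the first-eluting atropisomer; mean ± SD.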

[4] = tested on: CYP2B10 mRNA; experiment: Hepatic CYP2B10 mRNA level by qPCR; format: in vivo, female C57Bl/6 mice; settings: liver, low dose 0.1 mg/kg b.w./day, 39 days oral
[5] = tested on: CYP1A2 mRNA; experiment: Hepatic CYP1A2 mRNA level by qPCR; format: in vivo, female C57Bl/6 mice; settings: liver, 39 days oral
[6] = tested on: CYP3A11 mRNA; experiment: Hepatic CYP3A11 mRNA level by qPCR; format: in vivo, female C57Bl/6 mice; settings: liver, high dose 6 mg/kg b.w./day, 39 days oral
[7] = tested on: CYP2S1 mRNA; experiment: Hepatic CYP2S1 mRNA level by qPCR; format: in vivo, female C57Bl/6 mice; settings: liver, all doses, 39 days oral
[8] = General toxicity; format: in vivo, female C57Bl/6 mice; settings: 0.1, 1 or 6 mg/kg b.w./day oral for 39 days, any dose level
Method in brief: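 Seven-week-old female C57Bl/6 mice, housed singly on a 12 h reverse light cycle, were acclimated 7 days. They then took the test compound in peanut butter daily at 0.1, 1.0 or 6.0 mg/kg/day for 39 days, with the amount adjusted to daily body weight; vehicle controls received peanut butter only. Body weights were recorded daily and analysed by two-way repeated measures ANOVA.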

[9] = tested on: P450 mRNA (CYP1A2, CYP3A11, CYP2B10, CYP2S1); experiment: Brain P450 mRNA levels by qPCR; format: in vivo, female C57Bl/6 mice; settings: 39 days oral

## COc1c(Cl)cc(Cl)c(-c2cc(Cl)ccc2Cl)c1Cl [3-103, 3 Methoxy 2,2′,4,5′,6-pentachlorobiphenyl]
[1]
  levels in adipose and brain samples: below their respective detection limits

## COc1c(Cl)c(Cl)c(-c2cc(Cl)ccc2Cl)c(Cl)c1OC [4,5-95, 4,5-dimethoxy-2,2′,3,5′,6-pentachlorobiphenyl]
[1]
  levels in adipose and brain samples: below their respective detection limits

## Oc1cc(Cl)c(-c2cc(Cl)ccc2Cl)c(Cl)c1Cl [4-95, 2,2′,3,5′,6-pentachlorobiphenyl-4-ol]
[1]
  levels in adipose and brain samples: below their respective detection limits
[1]; liver, low dose treatment group
  level in liver: below the detection limit

## Oc1c(Cl)cc(-c2ccc(Cl)c(Cl)c2)c(Cl)c1Cl [4-107, 2,3,3′,4′,5-pentachlorobiphenyl-4-ol]
[2]; fetal brain after oral administration of 4-107 to pregnant Wistar rats
  level in fetal brains: ~ 1 μg/g tissue
[2]; post-weanling rats
  level in post-weanling rats: below detection

## Oc1cc(Cl)c(Cl)c(-c2cc(Cl)ccc2Cl)c1Cl [5-95, 2,2′,3,5′,6-pentachlorobiphenyl-5-ol]
[3]; liver, high dose treatment group
  enriched atropisomer: E1-5-95 was enriched
[3]; liver, medium dose treatment group
  enantiomeric enrichment: no consistent enantiomeric enrichment
[1]
  levels in adipose and brain samples: below their respective detection limits

## Clc1ccc(Cl)c(-c2c(Cl)ccc(Cl)c2Cl)c1 [PCB 95, 2,2′,3,5′,6-pentachlorobiphenyl]
[4]
  CYP2B10 mRNA levels compared to control: no change
[3]; adipose, EF = A1/(A1+A2)
  average EF value across treatment groups: ≈ 0.19
[3]; blood, brain, liver and adipose, all three treatment groups
  enriched atropisomer: E2-PCB 95 was enriched
[3]; liver and blood, EF = A1/(A1+A2)
  average EF across treatment groups: approximately 0.10
[5]; high dose 6 mg/kg b.w./day
  CYP1A2 transcript levels relative to control: not changed
[5]; low dose 0.1 mg/kg b.w./day
  induction of CYP1A2 mRNA compared to control: 1.9 fold
[1]; oral, 6 mg/kg/day
  concentration at 24 h: 360 ng/g
[1]; po
  concentration at 24 h: 37 to 360 ng/g
[1]; low to medium dose (10-fold increase in dose)
  increase in adipose levels of PCB 95: 10 fold
[6]
  hepatic CYP3A11 levels compared to control: no change
[7]
  hepatic CYP2S1 mRNA levels: not affected
[8]
  effect on final body weight, growth rate or other signs of general toxicity: no effect
[9]
  brain P450 mRNA levels: not affected
